From ChEMBL document CHEMBL1649098 (ACS Med Chem Lett, 2011)
Active and inactive are the calls of the source.

Key:
Cytochrome P450 2D6 = Cytochrome P450 2D6 (Homo sapiens, UniProt P10635); experiment: Inhibition of CYP2D6; type: ADME
Method in brief: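 CYP inhibition was tested in human liver microsomes with relevant probe substrates.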

[1] = target: T1, Fatty-acid amide hydrolase 1 (Homo sapiens, UniProt O00519); experiment: Inhibition of His-tagged human FAAH N-terminal transmembrane-deleted truncated form expressed in Escherichia coli preincubated for 60 mins before oleamide substrate addition
T1 sequence (O00519 whole entry): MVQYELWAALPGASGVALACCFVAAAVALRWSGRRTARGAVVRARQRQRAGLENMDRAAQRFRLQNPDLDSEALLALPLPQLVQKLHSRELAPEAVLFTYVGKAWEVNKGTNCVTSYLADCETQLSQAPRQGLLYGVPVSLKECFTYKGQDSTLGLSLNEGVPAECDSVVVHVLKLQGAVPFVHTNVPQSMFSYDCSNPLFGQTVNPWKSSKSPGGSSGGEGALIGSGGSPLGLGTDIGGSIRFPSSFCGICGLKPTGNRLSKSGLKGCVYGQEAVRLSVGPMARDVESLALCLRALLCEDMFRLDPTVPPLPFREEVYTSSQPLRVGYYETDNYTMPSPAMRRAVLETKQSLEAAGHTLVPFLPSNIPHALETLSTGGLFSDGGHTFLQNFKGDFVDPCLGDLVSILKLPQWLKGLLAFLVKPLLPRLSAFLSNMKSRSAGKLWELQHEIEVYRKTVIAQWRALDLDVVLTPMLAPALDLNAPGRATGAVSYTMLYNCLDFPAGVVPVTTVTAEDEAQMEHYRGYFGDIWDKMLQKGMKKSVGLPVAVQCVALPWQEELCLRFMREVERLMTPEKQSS
Method in brief: (§1)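 IC50 was determined after a 60 min preincubation of inhibitor with human or rat FAAH.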

[2] = target: T2, Fatty-acid amide hydrolase 1 (Rattus norvegicus, UniProt P97612); experiment: Irreversible inhibition of His-tagged rat FAAH N-terminal transmembrane-deleted truncated form expressed in Escherichia coli preincubated for 60 mins before oleamide substrate addition; method in brief: as §1
T2 sequence (P97612 whole entry): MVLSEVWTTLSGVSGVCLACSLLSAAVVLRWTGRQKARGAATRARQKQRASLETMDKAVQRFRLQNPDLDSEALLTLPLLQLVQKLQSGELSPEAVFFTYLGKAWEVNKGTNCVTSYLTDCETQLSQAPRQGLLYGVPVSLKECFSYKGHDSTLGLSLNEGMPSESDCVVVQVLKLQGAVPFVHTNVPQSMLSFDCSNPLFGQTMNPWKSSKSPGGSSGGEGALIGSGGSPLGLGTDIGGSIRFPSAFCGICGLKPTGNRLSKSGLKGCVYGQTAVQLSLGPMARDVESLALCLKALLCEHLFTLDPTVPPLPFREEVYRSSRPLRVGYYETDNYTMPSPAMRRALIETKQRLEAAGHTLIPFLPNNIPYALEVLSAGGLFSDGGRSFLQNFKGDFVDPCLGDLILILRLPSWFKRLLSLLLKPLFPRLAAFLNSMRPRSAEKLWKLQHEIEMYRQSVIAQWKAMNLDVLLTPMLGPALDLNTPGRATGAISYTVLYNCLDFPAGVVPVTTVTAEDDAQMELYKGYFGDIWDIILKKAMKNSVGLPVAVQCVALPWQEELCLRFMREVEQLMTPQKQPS

[3] = target: T3, Fatty-acid amide hydrolase 1 (Mus musculus) (UniProt O08914); experiment: Inhibition of FAAH in mouse brain membrane proteomes at 10 uM by competitive activity based protein profiling; type: cell membranes
T3 sequence (whole entry): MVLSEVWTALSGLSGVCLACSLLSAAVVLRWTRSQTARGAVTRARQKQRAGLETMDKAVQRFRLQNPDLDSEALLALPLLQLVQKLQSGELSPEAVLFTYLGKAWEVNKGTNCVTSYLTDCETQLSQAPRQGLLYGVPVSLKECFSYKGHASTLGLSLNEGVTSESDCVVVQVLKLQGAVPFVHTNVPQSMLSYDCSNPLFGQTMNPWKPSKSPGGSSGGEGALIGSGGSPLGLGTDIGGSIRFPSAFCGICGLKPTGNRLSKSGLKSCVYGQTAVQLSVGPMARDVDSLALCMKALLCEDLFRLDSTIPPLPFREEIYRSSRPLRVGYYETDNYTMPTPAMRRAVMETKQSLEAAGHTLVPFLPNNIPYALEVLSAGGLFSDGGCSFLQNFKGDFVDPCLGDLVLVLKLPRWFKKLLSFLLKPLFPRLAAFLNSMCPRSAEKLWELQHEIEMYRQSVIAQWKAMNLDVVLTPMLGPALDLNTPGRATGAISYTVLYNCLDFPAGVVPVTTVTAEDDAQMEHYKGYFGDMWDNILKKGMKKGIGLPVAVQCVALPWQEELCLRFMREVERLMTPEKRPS
Method in brief: (§2)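 Competitive activity-based protein profiling used human and mouse brain membrane and soluble liver proteomes. Each was treated with compound at 10 or 100 μM or with DMSO, then labelled with FP-rhodamine. Serine hydrolases were resolved on fluorescent gels. Enzymes with reduced labelling intensity in the presence of inhibitor were scored as targets.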

[4] = target: T3, Fatty-acid amide hydrolase 1 (Mus musculus); experiment: Inhibition of FAAH in mouse brain membrane proteomes at 100 uM by competitive activity based protein profiling; type: cell membranes; method in brief: as §2
Mus musculus = species on record: Mus musculus; experiment: Inhibition of fluorophosphonate-reactive serine proteases in mouse liver soluble proteomes at 100 uM by competitive activity based protein profiling; method in brief: as §2
Homo sapiens = species on record: Homo sapiens; experiment: Inhibition of fluorophosphonate-reactive serine proteases in human liver soluble proteomes at 100 uM by competitive activity based protein profiling; method in brief: as §2
[5] = Cmax in rat at 1 mg/kg, po; type: ADME, organism-based; set-up: dose 1 mg/kg, route oral; conditions: in vivo
Method in brief: (§3)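 Plasma pharmacokinetics used 1 mg/kg in rat and 0.5 mg/kg in dog, given iv and po. The iv formulation was 5% dimethylacetamide/95% (40% SBE-cyclodextrin in water). Oral dosing was a methylcellulose suspension of crystalline material.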

[6] = Tmax in rat at 1 mg/kg, iv or 1 mg/kg, po; type: ADME, organism-based; conditions: in vivo; method in brief: as §3
[7] = Clearance in rat at 1 mg/kg, iv or 1 mg/kg, po; type: ADME, organism-based; conditions: in vivo; method in brief: as §3
[8] = Volume of distribution at steady state in rat at 1 mg/kg, iv or 1 mg/kg, po; type: ADME, organism-based; conditions: in vivo, read-out: Vdss; method in brief: as §3
[9] = Half life in rat at 1 mg/kg, iv; type: ADME, organism-based; set-up: dose 1 mg/kg, route intravenous; conditions: in vivo; method in brief: as §3
[10] = Oral bioavailability in rat at 1 mg/kg; type: ADME, organism-based; conditions: in vivo; method in brief: as §3
[11] = Cmax in dog at 0.5 mg/kg, po; type: ADME, organism-based, Canis lupus familiaris; set-up: dose 0.5 mg/kg, route oral; conditions: in vivo; method in brief: as §3
[12] = Tmax in dog at 0.5 mg/kg, iv or 0.5 mg/kg, po; type: ADME, organism-based, Canis lupus familiaris; conditions: in vivo; method in brief: as §3
[13] = Clearance in dog at 0.5 mg/kg, iv or 0.5 mg/kg, po; type: ADME, organism-based, Canis lupus familiaris; conditions: in vivo; method in brief: as §3
[14] = Volume of distribution at steady state in dog at 0.5 mg/kg, iv or 0.5 mg/kg, po; type: ADME, organism-based, Canis lupus familiaris; conditions: in vivo, read-out: Vdss; method in brief: as §3
[15] = Half life in dog at 0.5 mg/kg, iv; type: ADME, organism-based, Canis lupus familiaris; set-up: dose 0.5 mg/kg, route intravenous; conditions: in vivo; method in brief: as §3
Canis familiaris = experiment: Oral bioavailability in dog at 0.5 mg/kg, iv; type: ADME, organism-based, Canis lupus familiaris; conditions: in vivo; method in brief: as §3
MDCK [16] = experiment: Apparent permeability from apical to basolateral side of MDCK cells; type: ADME, cell-based, Canis lupus familiaris; conditions: dog
MDCK [17] = experiment: Apparent permeability from basolateral to apical side of MDCK cells; type: ADME, cell-based, Canis lupus familiaris; conditions: dog
Hepatocyte [18] = experiment: Metabolic stability in human hepatocytes assessed as glutathione conjugate formation; type: ADME, cell-based
Method in brief: (§4)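 Reactive metabolite potential was assessed by looking for glutathione conjugates in rat or human hepatocyte incubations.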

Hepatocyte [19] = experiment: Metabolic stability in rat hepatocytes assessed as glutathione conjugate formation; type: ADME, cell-based; method in brief: as §4
Liver microsomes [20] = experiment: Half life in human liver microsomes at 0.8 mg/mL protein concentration; type: ADME, Microsome
Method in brief: (§5)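 Human liver microsomes at 0.8 mg/mL protein were used for half-life and microsomal protein binding. These in vitro data were used to predict human blood clearance.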

Liver microsomes [21] = experiment: Protein binding in human liver microsomes at 0.8 mg/mL protein concentration; type: ADME, Microsome; method in brief: as §5
Rattus norvegicus [22] = experiment: Antihyperalgesic activity in orally dosed Sprague-Dawley rat model of complete Freund's adjuvant-induced inflammatory pain model assessed as reduction in mechanical allodynia measured 4 hrs post dose; type: functional
Method in brief: (§6)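 CFA was injected subcutaneously into the plantar surface of the rat hind paw. Oral dosing at 0.1-10 mg/kg began 5 days post-injection, once mechanical paw withdrawal threshold had fallen. Mechanical allodynia was read as paw withdrawal threshold 4 h after dosing. n=8 rats per group; significance versus vehicle-treated groups at p<0.05.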

Rattus norvegicus [23] = experiment: Antihyperalgesic activity in Sprague-Dawley rat model of complete Freund's adjuvant-induced inflammatory pain model assessed as reduction in mechanical allodynia at 0.1 mg/kg, po measured 4 hrs post dose; type: functional, organism-based; set-up: dose 0.1 mg/kg; method in brief: as §6
[24] = target: T4, Fatty-acid amide hydrolase 1 (Homo sapiens) (UniProt O00519); conditions: 10 uM
T4 sequence (whole entry): T1 sequence (O00519 whole entry)

[25] = target: T4, Fatty-acid amide hydrolase 1 (Homo sapiens); conditions: 100 uM

Sequence of Cytochrome P450 2D6 (P10635 whole entry): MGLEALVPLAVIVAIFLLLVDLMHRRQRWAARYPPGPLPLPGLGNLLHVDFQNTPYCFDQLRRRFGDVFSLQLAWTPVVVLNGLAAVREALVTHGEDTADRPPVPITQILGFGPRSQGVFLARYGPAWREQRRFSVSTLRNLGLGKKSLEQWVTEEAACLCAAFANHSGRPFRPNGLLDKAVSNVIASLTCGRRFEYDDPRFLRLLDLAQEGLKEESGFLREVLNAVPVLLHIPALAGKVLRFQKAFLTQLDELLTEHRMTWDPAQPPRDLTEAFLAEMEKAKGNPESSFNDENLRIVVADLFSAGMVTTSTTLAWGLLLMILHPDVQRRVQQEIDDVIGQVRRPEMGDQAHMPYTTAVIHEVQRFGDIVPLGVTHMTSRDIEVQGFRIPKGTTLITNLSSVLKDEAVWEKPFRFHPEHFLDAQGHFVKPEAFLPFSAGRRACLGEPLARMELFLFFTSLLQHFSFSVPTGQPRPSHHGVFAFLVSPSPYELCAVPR

## O=C(Nc1cccnn1)N1CCC(=Cc2cccc(Oc3ccc(C(F)(F)F)cn3)c2)CC1
Cytochrome P450 2D6
  IC50: 14500 nM
[1]
  IC50: 7.2 nM
[2]
  IC50: 7.4 nM
[3]
  inhibition: Active
[4]
  inhibition: Active
Mus musculus
  inhibition: inactive
Homo sapiens
  inhibition: inactive
[5]
  Cmax: 256 ng/mL
[6]
  Tmax: 4 h
[7]
  clearance: 3 mL/min/kg
[8]
  Vd: 3.2 L/kg
[9]
  half-life: 14.3 h
[10]
  bioavailability: 88%
[11]
  Cmax: 240 ng/mL
[12]
  Tmax: 1 h
[13]
  clearance: 1.3 mL/min/kg
[14]
  Vd: 2.9 L/kg
[15]
  half-life: 35.2 h
Canis familiaris
  F: 58%
MDCK [16]
  permeability: 15.2 ×10⁻⁶ cm/s
MDCK [17]
  permeability: 20.2 ×10⁻⁶ cm/s
Hepatocyte [18]
  Stability: Stable
Hepatocyte [19]
  Stability: Stable
Liver microsomes [20]
  t1/2: 1.75 h
Liver microsomes [21]
  PB: 90%
Rattus norvegicus [22]
  MED: 0.1 mg/kg
Rattus norvegicus [23]
  inhibition: Active
[24]
  inhibition: Active
[25]
  inhibition: Active
